Measured values reported in ChEMBL document CHEMBL4680226, “Design, synthesis, and evaluation of N-phenyl-4-(2-phenylsulfonamido)-benzamides as microtubule-targeting agents in drug-resistant cancer cells, displaying HDAC inhibitory response” (Eur J Med Chem, 2020).
Calls of active or inactive are those of the source. The rule behind the calls is not given here.

How the values were obtained:
[1] = Antiproliferative activity against human KB-VIN cells incubated for 48 hrs by SRB assay; format: functional; details: KBVIN
Procedure, shortened: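 KB parental and resistant sublines kept in RPMI 1640 with 5% FBS at 37 °C, 5% CO2. Cells plated, left overnight, then given graded compound concentrations for 48 h. A time-zero plate was fixed with 10% TCA at dosing. Cells were stained with 0.4% SRB in 1% acetic acid, unbound dye washed off, bound dye dissolved in 10 mM Tris base, and absorbance read at 515 nm.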

Histone deacetylase 1 = Histone deacetylase 1 (Homo sapiens, UniProt Q13547); assay: Inhibition of recombinant human full-length C-terminal FLAG-His tagged HDAC1 (1 to 482 residues) expressed in Sf21 insect cells using RHK-K(Ac)-AMC as substrate measured after 60 mins by fluorescence assay
Histone deacetylase 2 = Histone deacetylase 2 (Homo sapiens, UniProt Q92769); assay: Inhibition of recombinant human C-terminal GST-tagged HDAC2 (1 to 488 residues) expressed in baculovirus infected insect cells using RHKKAc-AMC as substrate measured after 60 mins by fluorescence assay
[2] = target: Histone deacetylase 3/Nuclear receptor corepressor 2 (HDAC3/NCoR2) (Homo sapiens, UniProt O15379); assay: Inhibition of human recombinant HDAC3/NCOR2 using RHKKAc-AMC as substrate measured after 60 mins by fluorescence assay; format: protein-complex assay
KB-VIN [3] = assay: Induction of apoptosis in human KB-VIN cells assessed as increase in cleaved PARP expression by Western blot analysis; format: functional, cell-based
Procedure, shortened: (§1)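 Resistant KB cells attached overnight, then drug-treated at the stated concentrations and times (24 h or 48 h). Lysates were immunoblotted for cleaved PARP, caspase-3, -8 and -9, and γH2AX, with anti-mouse or anti-rabbit IgG secondaries.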

KB-VIN [4] = assay: Induction of apoptosis in human KB-VIN cells assessed as increase in cleaved caspase-9 expression by Western blot analysis; format: functional, cell-based; procedure, shortened: as §1
KB7D [5] = assay: Induction of apoptosis in human KB7D cells assessed as increase in cleaved PARP expression by Western blot analysis; format: functional, cell-based; procedure, shortened: as §1
KB7D [6] = assay: Induction of apoptosis in human KB7D cells assessed as increase in activated gammaH2AX expression by Western blot analysis; format: functional, cell-based; procedure, shortened: as §1
KB7D [7] = assay: Induction of apoptosis in human KB7D cells assessed as increase in cleaved caspase-9 expression by Western blot analysis; format: functional, cell-based
Procedure, shortened: (§2)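 KB-7D cells in RPMI 1640 with 5% FBS and 1% penicillin-streptomycin at 37 °C, 5% CO2, attached overnight. Treated with indicated concentrations for 24 or 48 h, lysed, and immunoblotted for cleaved caspases.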

KB-VIN [8] = assay: Induction of apoptosis in human KB-VIN cells assessed as increase in cleaved caspase-3 expression at 0.1 to 0.5 uM measured after 24 hrs by Western blot analysis; format: functional, cell-based; details: dose 0.1-0.5 µM; procedure, shortened: as §1
KB-VIN [9] = assay: Induction of apoptosis in human KB-VIN cells assessed as increase in cleaved caspase-9 expression at 0.1 to 0.5 uM measured after 24 hrs by Western blot analysis; format: functional, cell-based; details: dose 0.1-0.5 µM; procedure, shortened: as §1
KB-VIN [10] = assay: Induction of apoptosis in human KB-VIN cells assessed as increase in cleaved PARP expression at 0.05 uM measured after 48 hrs by Western blot analysis; format: functional, cell-based; procedure, shortened: as §1
KB-VIN [11] = assay: Induction of apoptosis in human KB-VIN cells assessed as increase in cleaved caspase-3 expression at 0.05 uM measured after 48 hrs by Western blot analysis; format: functional, cell-based; procedure, shortened: as §1
KB-VIN [12] = assay: Induction of apoptosis in human KB-VIN cells assessed as increase in cleaved caspase-8 expression at 0.05 uM measured after 48 hrs by Western blot analysis; format: functional, cell-based; procedure, shortened: as §1
KB-VIN [13] = assay: Induction of apoptosis in human KB-VIN cells assessed as increase in cleaved caspase-9 expression at 0.05 uM measured after 48 hrs by Western blot analysis; format: functional, cell-based; procedure, shortened: as §1
KB-VIN [14] = assay: Induction of apoptosis in human KB-VIN cells assessed as increase in activated gammaH2AX expression at 0.05 uM measured after 48 hrs by Western blot analysis; format: functional, cell-based; procedure, shortened: as §1
KB7D [15] = assay: Cell cycle arrest in human KB7D cells assessed as increase in accumulation at sub-G1 phase at 0.01 to 0.1 uM measured after 48 hrs by propidium iodide staining based flow cytometry; format: functional; details: dose 0.01-0.1 µM
Procedure, shortened: (§3)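 Cells seeded at 2.5×10^5 per well and exposed to DMSO or compound for the stated times. They were washed in PBS and fixed overnight in ice-cold 70% ethanol at −20 °C. Staining used propidium iodide 80 µg/mL with 0.1% Triton X-100 and RNase A 100 µg/mL in PBS. DNA content was read by FACScan flow cytometry.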

KB7D [16] = assay: Induction of apoptosis in human KB7D cells assessed as increase in cleaved PARP expression at 0.01 to 0.1 uM measured after 48 hrs by Western blot analysis; format: functional, cell-based; details: dose 0.01-0.1 µM; procedure, shortened: as §1
KB7D [17] = assay: Induction of apoptosis in human KB7D cells assessed as increase in cleaved caspase-8 expression at 0.01 to 0.1 uM measured after 48 hrs by Western blot analysis; format: functional, cell-based; details: dose 0.01-0.1 µM; procedure, shortened: as §1
KB7D [18] = assay: Induction of apoptosis in human KB7D cells assessed as increase in cleaved caspase-9 expression at 0.01 to 0.1 uM measured after 48 hrs by Western blot analysis; format: functional, cell-based; details: dose 0.01-0.1 µM; procedure, shortened: as §2
KB7D [19] = assay: Cell cycle arrest in human KB7D cells assessed as increase in accumulation at G2/M phase at 0.01 to 0.05 uM measured after 18 to 24 hrs by propidium iodide staining based flow cytometry; format: functional; details: dose 0.01-0.05 µM, time 18-24 hrs; procedure, shortened: as §3
Tubulin (Homo sapiens) [20] = target: T1, Tubulin (Homo sapiens) (UniProt P68371+Q9H4B7+P0DPH7+P68366+Q13509+Q71U36+P04350+Q3ZCM7+P07437+P68363+Q9BQE3+Q6PEY2+Q13885+Q9BVA1+Q9BUF5); assay: Induction of microtubule disruption in human KB7D cells at 0.05 uM measured after 24 hrs by DAPI staining based deconvolution fluorescence microscopic analysis; format: cell-based
Procedure, shortened: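 Cells on glass coverslips treated 24 h, fixed in 4% paraformaldehyde for 15 min, and permeabilized with 0.5% Triton X-100. Blocked in PBS/2% BSA, stained with anti-beta-tubulin (1:250) and Alexa 488 anti-mouse (1:250), and mounted with DAPI. Imaged by wide-field deconvolution microscopy.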

Tubulin (Homo sapiens) [21] = target: T1, Tubulin (Homo sapiens); assay: Induction of microtubule disruption in human KB-VIN cells assessed as polymerized fraction at 0.01 uM measured after 16 hrs by SDS-PAGE analysis (reference value: 23.1 to 25.5%); format: cell-based
Procedure, shortened: (§4)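 KB-Vin or KB-7D cells treated 16 h, then lysed 5 min at 37 °C in the dark in hypotonic buffer (1% NP-40, 1 mmol/L MgCl2, 2 mmol/L EGTA, 50 mmol/L Tris-HCl pH 6.8, protease inhibitors). Spun 13000 rpm, 10 min, room temperature. Soluble supernatant and resuspended polymerized pellet run on SDS-PAGE.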

Tubulin (Homo sapiens) [22] = target: T1, Tubulin (Homo sapiens); assay: Induction of microtubule disruption in human KB-VIN cells assessed as polymerized fraction at 1 uM measured after 16 hrs by SDS-PAGE analysis (reference value: 23.1 to 25.5%); format: cell-based; procedure, shortened: as §4
Tubulin (Homo sapiens) [23] = target: T1, Tubulin (Homo sapiens); assay: Induction of microtubule disruption in human KB7D cells assessed as polymerized fraction at 0.01 uM measured after 16 hrs by SDS-PAGE analysis (reference value: 26.4 to 29%); format: cell-based; procedure, shortened: as §4
Tubulin (Homo sapiens) [24] = target: T1, Tubulin (Homo sapiens); assay: Induction of microtubule disruption in human KB7D cells assessed as polymerized fraction at 1 uM measured after 16 hrs by SDS-PAGE analysis (reference value: 26.4 to 29%); format: cell-based; procedure, shortened: as §4

Chain of Histone deacetylase 3/Nuclear receptor corepressor 2 (HDAC3/NCoR2) (O15379 whole entry): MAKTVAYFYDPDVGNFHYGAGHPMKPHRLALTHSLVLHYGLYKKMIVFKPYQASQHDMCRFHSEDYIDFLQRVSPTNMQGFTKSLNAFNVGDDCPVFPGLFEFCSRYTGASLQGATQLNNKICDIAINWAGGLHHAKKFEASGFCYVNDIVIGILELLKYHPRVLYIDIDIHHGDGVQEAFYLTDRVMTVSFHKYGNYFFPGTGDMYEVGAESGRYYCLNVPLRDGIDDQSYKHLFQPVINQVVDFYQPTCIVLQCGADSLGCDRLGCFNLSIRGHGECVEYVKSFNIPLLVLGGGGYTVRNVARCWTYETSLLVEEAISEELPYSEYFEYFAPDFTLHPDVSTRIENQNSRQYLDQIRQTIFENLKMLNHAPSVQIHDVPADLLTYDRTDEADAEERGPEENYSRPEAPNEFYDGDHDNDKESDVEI
Chain of Histone deacetylase 3/Nuclear receptor corepressor 2 (HDAC3/NCoR2) (Q9Y618 whole entry, further chain): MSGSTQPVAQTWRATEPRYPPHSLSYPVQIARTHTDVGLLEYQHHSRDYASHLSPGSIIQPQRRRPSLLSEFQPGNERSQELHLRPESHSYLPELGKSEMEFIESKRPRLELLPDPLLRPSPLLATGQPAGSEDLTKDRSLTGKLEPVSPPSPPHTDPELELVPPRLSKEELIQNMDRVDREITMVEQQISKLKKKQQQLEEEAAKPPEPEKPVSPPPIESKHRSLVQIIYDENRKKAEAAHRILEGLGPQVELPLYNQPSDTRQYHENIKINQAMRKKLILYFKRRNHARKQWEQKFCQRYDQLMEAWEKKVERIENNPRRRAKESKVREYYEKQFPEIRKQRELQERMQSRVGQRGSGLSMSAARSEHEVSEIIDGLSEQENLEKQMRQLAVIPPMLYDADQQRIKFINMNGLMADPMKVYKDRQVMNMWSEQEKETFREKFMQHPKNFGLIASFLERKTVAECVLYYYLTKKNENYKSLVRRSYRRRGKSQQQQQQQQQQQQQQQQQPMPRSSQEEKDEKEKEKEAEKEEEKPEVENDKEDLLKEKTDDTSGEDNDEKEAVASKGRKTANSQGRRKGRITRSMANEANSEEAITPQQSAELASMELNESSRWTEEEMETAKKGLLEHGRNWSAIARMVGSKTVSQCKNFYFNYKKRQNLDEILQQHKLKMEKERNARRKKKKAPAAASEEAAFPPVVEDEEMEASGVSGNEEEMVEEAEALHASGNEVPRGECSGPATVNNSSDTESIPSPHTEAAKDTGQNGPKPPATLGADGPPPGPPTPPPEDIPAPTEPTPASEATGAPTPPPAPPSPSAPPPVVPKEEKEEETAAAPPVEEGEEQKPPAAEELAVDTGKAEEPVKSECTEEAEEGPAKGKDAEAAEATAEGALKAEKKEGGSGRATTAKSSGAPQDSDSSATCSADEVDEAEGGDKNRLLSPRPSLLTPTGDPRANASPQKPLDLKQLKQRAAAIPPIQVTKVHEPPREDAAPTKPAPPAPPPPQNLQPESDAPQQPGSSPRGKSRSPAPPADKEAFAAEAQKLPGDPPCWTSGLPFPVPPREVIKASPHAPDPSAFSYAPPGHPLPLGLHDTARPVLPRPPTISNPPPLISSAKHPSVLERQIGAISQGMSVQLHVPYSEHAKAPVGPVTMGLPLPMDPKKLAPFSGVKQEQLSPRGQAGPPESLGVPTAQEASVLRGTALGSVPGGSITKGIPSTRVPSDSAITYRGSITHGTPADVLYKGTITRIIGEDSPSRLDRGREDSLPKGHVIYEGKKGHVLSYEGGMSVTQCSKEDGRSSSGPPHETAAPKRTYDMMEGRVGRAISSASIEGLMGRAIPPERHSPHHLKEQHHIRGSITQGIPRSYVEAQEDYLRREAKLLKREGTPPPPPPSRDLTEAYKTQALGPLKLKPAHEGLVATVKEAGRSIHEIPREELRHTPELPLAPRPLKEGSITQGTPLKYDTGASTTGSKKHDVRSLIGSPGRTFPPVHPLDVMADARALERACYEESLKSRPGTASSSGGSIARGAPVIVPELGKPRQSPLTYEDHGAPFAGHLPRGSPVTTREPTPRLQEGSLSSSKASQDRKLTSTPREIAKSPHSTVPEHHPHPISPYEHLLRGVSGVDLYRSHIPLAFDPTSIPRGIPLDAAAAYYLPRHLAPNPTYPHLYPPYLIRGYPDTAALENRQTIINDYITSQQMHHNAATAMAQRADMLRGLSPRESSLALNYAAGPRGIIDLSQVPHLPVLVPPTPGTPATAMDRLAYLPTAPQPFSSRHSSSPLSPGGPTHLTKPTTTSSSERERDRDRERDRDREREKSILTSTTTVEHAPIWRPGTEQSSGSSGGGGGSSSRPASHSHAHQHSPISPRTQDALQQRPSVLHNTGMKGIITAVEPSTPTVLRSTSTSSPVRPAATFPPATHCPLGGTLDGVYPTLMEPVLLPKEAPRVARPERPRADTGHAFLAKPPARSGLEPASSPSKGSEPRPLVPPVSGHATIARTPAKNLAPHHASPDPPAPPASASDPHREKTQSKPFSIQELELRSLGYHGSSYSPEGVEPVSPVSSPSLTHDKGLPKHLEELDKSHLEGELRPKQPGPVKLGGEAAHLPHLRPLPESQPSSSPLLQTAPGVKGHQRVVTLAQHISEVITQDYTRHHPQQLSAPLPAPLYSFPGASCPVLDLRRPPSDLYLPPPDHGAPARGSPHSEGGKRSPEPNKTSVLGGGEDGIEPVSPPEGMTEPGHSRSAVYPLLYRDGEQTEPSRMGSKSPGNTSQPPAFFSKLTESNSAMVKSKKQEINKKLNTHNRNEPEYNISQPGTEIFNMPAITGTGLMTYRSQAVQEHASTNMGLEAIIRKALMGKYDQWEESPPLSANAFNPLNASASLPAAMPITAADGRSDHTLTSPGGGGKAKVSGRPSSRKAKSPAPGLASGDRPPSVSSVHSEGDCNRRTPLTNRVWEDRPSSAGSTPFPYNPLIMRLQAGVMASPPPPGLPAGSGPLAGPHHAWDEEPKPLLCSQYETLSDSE
Chain of Histone deacetylase 1 (Q13547 whole entry, the tested form may be a part): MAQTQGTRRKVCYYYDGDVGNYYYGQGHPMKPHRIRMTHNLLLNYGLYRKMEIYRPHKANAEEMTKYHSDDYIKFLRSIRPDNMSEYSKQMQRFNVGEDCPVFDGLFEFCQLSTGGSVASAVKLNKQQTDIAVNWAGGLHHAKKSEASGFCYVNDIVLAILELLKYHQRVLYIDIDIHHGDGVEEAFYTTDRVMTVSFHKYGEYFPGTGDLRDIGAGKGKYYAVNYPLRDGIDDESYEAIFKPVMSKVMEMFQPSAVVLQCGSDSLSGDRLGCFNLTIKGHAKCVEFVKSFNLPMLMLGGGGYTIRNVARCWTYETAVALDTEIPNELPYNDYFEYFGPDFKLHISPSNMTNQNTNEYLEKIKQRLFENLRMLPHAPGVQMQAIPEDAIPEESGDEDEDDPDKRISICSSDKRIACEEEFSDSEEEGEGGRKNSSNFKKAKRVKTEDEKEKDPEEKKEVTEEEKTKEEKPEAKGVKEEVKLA
Chain of Histone deacetylase 2 (Q92769 whole entry, the tested form may be a part): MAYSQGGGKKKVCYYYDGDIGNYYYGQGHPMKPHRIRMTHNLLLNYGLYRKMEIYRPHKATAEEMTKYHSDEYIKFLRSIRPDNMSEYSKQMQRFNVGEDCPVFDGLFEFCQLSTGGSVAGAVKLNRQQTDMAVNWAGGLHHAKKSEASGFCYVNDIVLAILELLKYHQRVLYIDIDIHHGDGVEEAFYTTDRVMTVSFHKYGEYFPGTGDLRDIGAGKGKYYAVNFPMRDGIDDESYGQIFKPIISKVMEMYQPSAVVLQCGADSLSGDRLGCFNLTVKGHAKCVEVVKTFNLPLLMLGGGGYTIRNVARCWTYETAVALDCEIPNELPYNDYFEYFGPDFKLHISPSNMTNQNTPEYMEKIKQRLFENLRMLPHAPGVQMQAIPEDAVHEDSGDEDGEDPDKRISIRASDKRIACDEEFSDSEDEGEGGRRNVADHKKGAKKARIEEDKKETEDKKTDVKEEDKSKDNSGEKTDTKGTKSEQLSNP

COc1ccc(S(=O)(=O)Nc2ccccc2NCc2ccc(C(=O)Nc3ccccc3N)cc2)cc1
GI50 [1]: 22 nM
IC50 (Histone deacetylase 1): 1070 nM
IC50 (Histone deacetylase 2): 1470 nM
IC50 [2]: 2270 nM
Activity (KB-VIN [3]): Dose-dependent effect
Activity (KB-VIN [4]): Dose-dependent effect
Activity (KB7D [5]): Dose-dependent effect
Activity (KB7D [6]): Dose-dependent effect
Activity (KB7D [7]): Dose-dependent effect
Activity (KB-VIN [8]): Active
Activity (KB-VIN [9]): Active
Activity (KB-VIN [10]): Active
Activity (KB-VIN [11]): Active
Activity (KB-VIN [12]): Active
Activity (KB-VIN [13]): Active
Activity (KB-VIN [14]): Active
Activity (KB7D [15]): Active
Activity (KB7D [16]): Active
Activity (KB7D [17]): Active
Activity (KB7D [18]): Active
Activity (KB7D [19]): Active
Activity (Tubulin (Homo sapiens) [20]): Active
Activity (Tubulin (Homo sapiens) [21]): 25.9%
Activity (Tubulin (Homo sapiens) [22]): 17.8%
Activity (Tubulin (Homo sapiens) [23]): 14.4%
Activity (Tubulin (Homo sapiens) [24]): 16%
